Measured values from different studies.
Each line is one published result; the experiments were not run side by side.
PDE4D: 3',5'-cyclic-AMP phosphodiesterase 4D (PDE4D, Homo sapiens, UniProt Q08499)
MAK: Serine/threonine-protein kinase MAK (MAK, Homo sapiens, UniProt P20794)
MTNR1B: Melatonin receptor type 1B (MTNR1B, Homo sapiens, UniProt P49286)

O=C(O)c1cc(O)c2c(c1)C(=O)c1cccc(O)c1C2=O  inhibition (PDE4D; enzyme activity, inhibitor, radiometric; 50 µM): 9.01%
Cc1nn(C)cc1-c1nc2c(N3CCN(Cc4ccc(Cl)cc4)CC3)c(Cl)cnc2[nH]1  remaining binding (MAK; binding, competition with immobilised ligand; 1 µM): 85%
CN[C@@H](C)[C@H](O)c1ccccc1  inhibition (PDE4D; enzyme activity, inhibitor, radiometric; 50 µM): -7.03%
O=C1C[C@@H]2OCC=C3CN4CC[C@]56c7ccccc7N1[C@H]5[C@H]2[C@H]3C[C@H]46  inhibition (Cyclin-dependent kinase 7, with cyclin H (CDK7, Homo sapiens, UniProt P50613); enzyme activity, inhibitor, ADP detection; 10 µM): 38.1%
COc1ncccc1-c1cnn2ccc(N3CCN(C(=O)OC(C)C)CC3)nc12  remaining binding (Non-receptor tyrosine-protein kinase TNK1 (TNK1, Homo sapiens, UniProt Q13470); binding, competition with immobilised ligand; 1 µM): 100%
CC(=O)O[C@H]1C[C@H]2[C@@H]([C@H](OC(C)=O)C[C@@H]3CC(NCCCNc4ccnc5cc(Cl)ccc45)CC[C@@]32C)[C@@H]2CC[C@H]([C@H](C)CCCNCCCNc3ccnc4cc(Cl)ccc34)[C@@]12C (mixture of isomers)  inhibition (Botulinum neurotoxin type A, protease (Clostridium botulinum, UniProt P0DPI0); enzyme activity, inhibitor; 10 µM): 99%
COc1ccc2[nH]cc(CCNC(=O)CI)c2c1  Emax (MTNR1B; cAMP, agonist, TR-FRET; CHO-K1; 20 min): 103%
CN[C@]1(c2ccccc2Cl)CCCCC1=O  inhibition (Mitogen-activated protein kinase 1 (MAPK1, Homo sapiens, UniProt P28482); enzyme activity, inhibitor; 30 µM): -3%
COc1ccc2cccc(C(CO)CNC(=O)CF)c2c1 (stereo not shown)  Emax (MTNR1B; cAMP, agonist, TR-FRET; CHO-K1; 20 min): 93%
Nc1ncc(-c2nc(N3CCOCC3)nc(N3CCOCC3)n2)c(C(F)F)n1  remaining binding (MAK; binding, competition with immobilised ligand; 10 µM): 100%
